Activity calls are given as the source filed them. The rule behind the calls is not given here.
Legend:
Staphylococcus aureus [1] = experiment: Antibacterial activity against Staphylococcus aureus ATCC 29213 by agar disk diffusion method; assay type: functional
Outline: (§1)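 Agar disk diffusion following standard protocols; test material applied at 200 μg/disk; gentamicin at 20 μg/disk served as the standard. Organisms: S. aureus ATCC 29213, B. subtilis ATCC 6051, E. coli ATCC 25922 and C. albicans ATCC 14053. Read-out was the diameter of the inhibitory zone in mm.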

Bacillus subtilis [2] = experiment: Antibacterial activity against Bacillus subtilis ATCC 6051 by agar disk diffusion method; assay type: functional, organism-based; outline: as §1
U2OS = experiment: Cytotoxicity against human U2OS cells assessed as cell viability after 48 hrs by CellTiter-Blue assay; assay type: functional, cell-based
Outline: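 Human osteosarcoma U2OS cells were seeded at 250 cells per well in 384-well format and incubated overnight. Each well received 50 nL of a 10 mM DMSO stock, in duplicate, then 48 h at 37 °C. CellTiter-Blue reagent was added, followed by a further 22 h at 37 °C. […] was read at 530/580 nm.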

Escherichia coli [3] = experiment: Antibacterial activity against Escherichia coli ATCC 25922 by agar disk diffusion method; assay type: functional, organism-based; outline: as §1
Candida albicans [4] = experiment: Antifungal activity against Candida albicans ATCC 14053 by agar disk diffusion method; assay type: functional, organism-based; outline: as §1
Escherichia coli [5] = experiment: Antibacterial activity against Escherichia coli ATCC 25922 at 200 ug/disk by agar disk diffusion method; assay type: functional, organism-based; outline: as §1
Staphylococcus aureus [6] = experiment: Antibacterial activity against Staphylococcus aureus ATCC 29213 at 200 ug/disk by agar disk diffusion method; assay type: functional; conditions: read-out: DIZ; outline: as §1
Bacillus subtilis [7] = experiment: Antibacterial activity against Bacillus subtilis ATCC 6051 at 200 ug/disk by agar disk diffusion method; assay type: functional; conditions: read-out: DIZ; outline: as §1
Candida albicans [8] = experiment: Antifungal activity against Candida albicans ATCC 14053 at 200 ug/disk by agar disk diffusion method; assay type: functional, organism-based; outline: as §1

SMILES	Activity (Staphylococcus aureus [1])	Activity (Bacillus subtilis [2])	IC50 (U2OS) [µM]	Activity (Escherichia coli [3])	Activity (Candida albicans [4])	diameter of the inhibition zone (DIZ) (Staphylococcus aureus [1]) [mm]	Activity (Escherichia coli [5])	zone of inhibition at 200 µg/disc (Staphylococcus aureus [6]) [mm]	zone of inhibition at 200 µg/disc (Bacillus subtilis [7]) [mm]	Activity (Candida albicans [8])
C=C1CC/C=C(\C)[C@H](O)CC(C)(C)[C@H]2C[C@H]12	inactive	inactive	> 10	inactive	inactive					
C/C1=C\C[C@@H](O)[C@](C)(O)[C@H]2C[C@@H]2C(C)(C)C[C@H]1O			> 10			9				
C/C1=C\CC[C@](C)(O)[C@H]2C[C@@H]2C(C)(C)C[C@H]1O			> 10				inactive	13	13	inactive

Source: ChEMBL document CHEMBL3576777, “Hypocoprins A-C: new sesquiterpenoids from the coprophilous fungus Hypocopra rostrata” (J Nat Prod, 2015)
